Target: Indoleamine 2,3-dioxygenase 1 (Homo sapiens, UniProt P14902)
Test: Inhibition of human IDO1 assessed as reduction in convertion of N-formylkynurenine to kynurenine incubated for 30 mins
Procedure, shortened: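 IC50 values were taken as the mean of at least two independent assays.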

Chain of Indoleamine 2,3-dioxygenase 1 (P14902 whole entry): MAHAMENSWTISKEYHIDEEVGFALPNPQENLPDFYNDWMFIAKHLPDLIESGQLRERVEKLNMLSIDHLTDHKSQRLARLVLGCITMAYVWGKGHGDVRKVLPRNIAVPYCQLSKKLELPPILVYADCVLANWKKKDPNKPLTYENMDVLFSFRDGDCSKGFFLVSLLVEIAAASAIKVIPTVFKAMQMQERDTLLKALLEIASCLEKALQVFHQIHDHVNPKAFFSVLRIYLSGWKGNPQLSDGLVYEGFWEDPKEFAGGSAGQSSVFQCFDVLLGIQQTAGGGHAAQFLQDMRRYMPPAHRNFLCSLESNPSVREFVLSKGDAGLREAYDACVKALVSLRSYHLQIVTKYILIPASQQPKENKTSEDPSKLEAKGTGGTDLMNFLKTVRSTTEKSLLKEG

Going from `CCOC(=O)c1cnc2scc(-c3ccc(C)cc3)n12` to `CCOC(=O)c1cnc2scc(-c3ccc(Cl)cc3)n12`, the IC50 falls from 18 µM to 8.1 µM (2.2-fold). The second is the more potent here.

`CCOC(=O)c1cnc2scc(-c3cccc(C)c3)n12` and `CCOC(=O)c1cnc2scc(-c3ccccc3)n12` cannot be ordered by IC50: > 100 µM for the first, > 100 µM for the second.

Compared with `CCOC(=O)c1cnc2scc(-c3ccccc3C)n12`, `CCOC(=O)c1cnc2scc(-c3ccc(Br)cc3)n12` is lower in IC50: > 100 µM for the first, 5.5 µM for the second.

Going from `CCOC(=O)c1cnc2scc(C3=CCCCC3)n12` to `CCOC(=O)c1cnc2scc(-c3ccc(CC)cc3)n12`, the IC50 falls from > 100 µM to 24 µM.

Going from `CCOC(=O)c1cnc2scc(-c3ccc(OC)cc3)n12` to `Cc1ccc(-c2csc3ncc(C)n23)cc1`, the IC50 falls from 56 µM to 1.3 µM (43-fold).

`CCOC(=O)c1cnc2scc(Cc3ccccc3)n12` and `CCOC(=O)c1cnc2sc3ccccc3n12` cannot be ordered by IC50: > 100 µM for the first, > 100 µM for the second.

Going from `Cc1ccc(-c2csc3ncc(C(=O)NCCc4ccccc4)n23)cc1` to `Cc1ccc(-c2csc3ncc(C(=O)NCCc4cccc(Cl)c4)n23)cc1`, the IC50 falls from 3.5 µM to 1.9 µM (1.8-fold).

`Cc1ccc(-c2csc3ncc(C(=O)NCCc4ccc5c(c4)OCO5)n23)cc1` and `Cc1ccc(-c2csc3nnc(SCC(=O)Nc4ccc5c(c4)OCO5)n23)cc1` are within 1.5-fold of each other in IC50: 3.6 µM for the first, 3 µM for the second.

Going from `O=C(NCc1cnc2scc(-c3ccc(Br)cc3)n12)Nc1ccccc1` to `O=C(NCc1ccccc1)NCc1cnc2scc(-c3ccc(Br)cc3)n12`, the IC50 rises from 0.22 µM to 0.75 µM (3.4-fold).

Going from `O=C(NCc1cnc2scc(-c3ccc(Br)cc3)n12)NC1CCCCC1` to `COc1cccc(NC(=O)NCc2cnc3scc(-c4ccc(Br)cc4)n23)c1`, the IC50 falls from 1.8 µM to 0.16 µM (11-fold). The second is the more potent here.

Compared with `O=C(NCc1cnc2scc(-c3ccc(Br)cc3)n12)Nc1ccc2c(c1)OCO2`, `COc1ccc(NC(=O)NCc2cnc3scc(-c4ccc(Br)cc4)n23)cc1` is 1.6-fold higher in IC50: 0.12 µM for the first, 0.19 µM for the second.

`N#Cc1ccc(NC(=O)NCc2cnc3scc(-c4ccc(Br)cc4)n23)cc1` showed an IC50 of 0.077 µM.

From ChEMBL document CHEMBL3352613, “Crystal Structures and Structure-Activity Relationships of Imidazothiazole Derivatives as IDO1 Inhibitors” (ACS Med Chem Lett, 2014)
